# Laboratory results taken from ChEMBL document CHEMBL1150129, “Daucane phytoestrogens: a structure-activity study” (J Nat Prod, 2002).
# Calls of active or inactive are those of the source. The calls are words filed in the database; no cut-off is given here.
# Biological target: Estrogen receptor beta (Homo sapiens) (UniProt Q92731)
# Test: Displacement of [2,4,6,7-3H]estradiol from human recombinant ERbeta receptor
# In short: (§1)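 Recombinant human ERα or ERβ (1.5 nM) with 15 nM [3H]-17β-estradiol and diluted compounds in pH 7.5 Tris buffer with 10% glycerol, 2 mM DTT, 1 mg/mL BSA; overnight at 4 °C. Bound ligand captured on hydroxylapatite, washed thrice (ERα: Tris/KCl/EDTA/EGTA; ERβ: Tris only), ethanol-extracted, radioactivity counted.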
# Estrogen receptor beta (Homo sapiens), sequence (Q92731 whole entry): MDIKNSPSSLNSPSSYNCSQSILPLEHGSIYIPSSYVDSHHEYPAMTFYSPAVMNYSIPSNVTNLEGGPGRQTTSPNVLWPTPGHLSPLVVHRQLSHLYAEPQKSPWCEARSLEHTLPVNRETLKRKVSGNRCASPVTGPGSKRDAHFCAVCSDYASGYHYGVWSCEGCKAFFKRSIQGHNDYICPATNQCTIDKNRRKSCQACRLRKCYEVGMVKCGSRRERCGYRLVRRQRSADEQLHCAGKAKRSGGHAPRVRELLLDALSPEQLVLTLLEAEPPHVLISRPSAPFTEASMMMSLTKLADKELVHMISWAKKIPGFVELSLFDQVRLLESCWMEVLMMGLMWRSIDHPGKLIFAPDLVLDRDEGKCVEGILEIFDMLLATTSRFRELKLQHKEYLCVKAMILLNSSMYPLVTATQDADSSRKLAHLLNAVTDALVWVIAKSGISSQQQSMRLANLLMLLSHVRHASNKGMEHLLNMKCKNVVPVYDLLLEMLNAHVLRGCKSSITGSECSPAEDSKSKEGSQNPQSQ
row,Activity,Structure (SMILES)
1,< 1%,CC(=O)Oc1ccc(C(=O)O[C@H]2CC(C)=CC[C@@]3(C)CC[C@@](O)(C(C)C)[C@H]23)cc1

# Biological target: T1, Estrogen receptor (Homo sapiens) (UniProt P03372)
# T1 sequence (whole entry): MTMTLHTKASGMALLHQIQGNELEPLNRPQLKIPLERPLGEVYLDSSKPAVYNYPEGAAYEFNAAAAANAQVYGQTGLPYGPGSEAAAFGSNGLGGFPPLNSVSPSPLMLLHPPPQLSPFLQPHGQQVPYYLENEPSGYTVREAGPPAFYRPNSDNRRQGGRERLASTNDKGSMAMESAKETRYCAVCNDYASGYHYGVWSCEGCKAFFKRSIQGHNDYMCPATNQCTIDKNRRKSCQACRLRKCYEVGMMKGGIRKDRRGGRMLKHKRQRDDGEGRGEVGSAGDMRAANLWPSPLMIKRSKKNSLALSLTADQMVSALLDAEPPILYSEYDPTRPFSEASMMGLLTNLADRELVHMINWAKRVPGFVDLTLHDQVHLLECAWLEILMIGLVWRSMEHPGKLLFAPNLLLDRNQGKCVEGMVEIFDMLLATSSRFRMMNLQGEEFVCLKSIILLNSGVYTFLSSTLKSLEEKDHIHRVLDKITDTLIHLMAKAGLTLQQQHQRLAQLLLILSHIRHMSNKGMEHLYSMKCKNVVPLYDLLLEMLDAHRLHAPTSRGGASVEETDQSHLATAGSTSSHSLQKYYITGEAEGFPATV
# Test: Displacement of [2,4,6,7-3H]estradiol from human recombinant ERalpha receptor
# In short: as §1
row,Activity,Structure (SMILES)
1,< 1%,CC(=O)Oc1ccc(C(=O)O[C@H]2CC(C)=CC[C@@]3(C)CC[C@@](O)(C(C)C)[C@H]23)cc1

# Biological target: T1, Estrogen receptor (Homo sapiens)
# Test: Binding affinity to human ERalpha expressed in yeast relative to estradiol
# In short: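 Yeast (Saccharomyces cerevisiae) estrogen screen expressing human ERα with estrogen-responsive sequences driving lac-Z. Compound aliquots dried into wells before assay. β-Galactosidase activity read as chlorophenol red β-D-galactopyranoside hydrolysis, absorbance 540 nm.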
row,Structure (SMILES),Activity
1,CC1=CC[C@@]2(C)CC[C@@](O)(C(C)C)[C@@H]2[C@@H](OC(=O)Cc2ccc(O)cc2)C1,< 0.0001%
2,COc1cc(CC(=O)O[C@H]2CC(C)=CC[C@@]3(C)CC[C@@](O)(C(C)C)[C@H]23)ccc1O,inactive
3,CC(=O)Oc1ccc(C(=O)O[C@H]2CC(C)=CC[C@@]3(C)CC[C@@](O)(C(C)C)[C@H]23)cc1,0.2%
4,CC1=CC[C@@]2(C)CC[C@@](O)(C(C)C)[C@@H]2[C@@H](OC(=O)CCc2ccc(O)cc2)C1,< 0.0001%
5,CC1=CC[C@@]2(C)CC[C@@](O)(C(C)C)[C@@H]2[C@@H](OC(=O)c2ccccc2)C1,inactive
6,COc1cc(C(=O)O[C@H]2CC(C)=CC[C@@]3(C)CC[C@@](O)(C(C)C)[C@H]23)cc(OC)c1OC,inactive
7,COc1ccc(C(=O)O[C@H]2CC(C)=CC[C@@]3(C)CC[C@@](O)(C(C)C)[C@H]23)cc1,< 0.0001%

# Results, then the compound that gave them:
row,Activity,Structure (SMILES)
1,inactive,COc1cc(/C=C/C(=O)O[C@H]2CC(C)=CC[C@@]3(C)CC[C@@](O)(C(C)C)[C@H]23)cc(OC)c1O
2,inactive,COc1cc(C(=O)O[C@H]2CC(C)=CC[C@@]3(C)CC[C@@](O)(C(C)C)[C@H]23)ccc1O
3,< 0.1%,CC1=CC[C@@]2(C)CC[C@@](O)(C(C)C)[C@@H]2[C@@H](OC(=O)c2ccc(O)c(O)c2)C1
4,inactive,CC1=CC[C@@]2(C)CC[C@@](O)(C(C)C)[C@@H]2[C@@H](OC(=O)/C=C/c2ccc(O)c(O)c2)C1
5,inactive,CC1=CC[C@@]2(C)CC[C@@](O)(C(C)C)[C@@H]2[C@@H](OC(=O)CCc2ccc(O)c(O)c2)C1
6,inactive,COc1cc(/C=C/C(=O)O[C@H]2CC(C)=CC[C@@]3(C)CC[C@@](O)(C(C)C)[C@H]23)ccc1O
7,< 0.0001%,CC1=CC[C@@]2(C)CC[C@@](O)(C(C)C)[C@@H]2[C@@H](OC(=O)/C=C/c2ccc(O)cc2)C1
